A short description of series [1]: Cell cycle arrest in human CCRF-CEM cells assessed as accumulation at sub G1 phase at 4.6 uM after 24 hrs by propidium iodide staining-based flow cytometric method (reference value: 1.8%). The series is classed as functional. In general terms: Flow cytometry measures light scatter and fluorescence of single cells or particles in a stream.
Series [2] in a line: Cytotoxicity against human K562-TAX cells after 72 hrs by MTS assay. The series is classed as functional, cell-based. The procedure, abridged:
(§1)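 Cells seeded at 25000–35000 cells/mL, compounds from DMSO dosed at time zero as four-fold dilutions. Exposure 72 h at 37 °C, 5% CO2, with MTS added for 1–4 h and OD read at 490 nm. Survival expressed as % of mean control OD, with IC50 from dose-response curves. Run as technical duplicates in at least three biological replicates.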

Series [3] is described as follows: Cytotoxicity against human MRC5 cells after 72 hrs by MTS assay. Format: toxicity, cell-based. The procedure, abridged: as §1
Series [4] is described as follows: Cytotoxicity against human K562 cells after 72 hrs by MTS assay. The series is classed as functional, cell-based. Conditions: K562, 72 h. In short, it runs like this: as §1
(Tetrazolium assays rely on reduction of a dye to a coloured formazan, in cell work by metabolically active cells.)

The test system of series [5] is CCRF-CEM. In words: Inhibition of DNA synthesis in human CCRF-CEM cells assessed as decrease in BrdU incorporation by measuring synthesized DNA levels at 23 uM after 24 hrs by propidium iodide staining-based flow cytometric method (reference value: 56.37%). Format: functional. On the set-up: scale not given: the % may be the effect or the level left. The procedure, abridged: (§2)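 CCRF-CEM cells were cultured and treated as for cell cycle analysis, then pulse-labeled with 10 µM BrDU for 30 min before harvest. Cells were ethanol-fixed, DNA-denatured in 2 M HCl for 30 min at room temperature, and neutralized with 0.1 M borax. Staining used anti-BrDU, then anti-mouse-FITC, then PI (0.1 mg/mL) with RNase A (0.5 mg/mL) for 1 h. Read-out was 488 nm flow cytometry.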
(In general: Incorporation of labelled thymidine or its analogues reports DNA synthesis.)

Series [6] relates to CCRF-CEM. In words: Inhibition of DNA synthesis in human CCRF-CEM cells assessed as decrease in BrdU incorporation by measuring synthesized DNA levels at 4.6 uM after 24 hrs by propidium iodide staining-based flow cytometric method (reference value: 56.37%). Format: functional. On the set-up: scale not given: the % may be the effect or the level left. In short, it runs like this:
as §2

In series [7] the test system is CCRF-CEM. The experiment in a line: Mitotic arrest in human CCRF-CEM cells assessed as phosphorylation of histone-3 at Ser10 at 4.6 uM after 24 hrs by flow cytometric method (reference value: 1.66%). The series is classed as functional.
Series [8] in a line: Cell cycle arrest in human CCRF-CEM cells assessed as accumulation at G2/M phase at 4.6 uM after 24 hrs by propidium iodide staining-based flow cytometric method (reference value: 13.28%). The series is classed as functional.
The nature of series [9]: Cytotoxicity against human CEM/DNR cells after 72 hrs by MTS assay. The series is classed as functional, cell-based. The procedure, abridged:
as §1

The nature of series [10]: Cytotoxicity against human HCT116 cells after 72 hrs by MTS assay. Conditions: HCT-116, 72 h. Format: functional, cell-based. The procedure, abridged:
as §1

Series [11] concerns CCRF-CEM. The experiment in a line: Mitotic arrest in human CCRF-CEM cells assessed as phosphorylation of histone-3 at Ser10 at 23 uM after 24 hrs by flow cytometric method (reference value: 1.66%).
A short description of series [12]: Cell cycle arrest in human CCRF-CEM cells assessed as accumulation at S phase at 4.6 uM after 24 hrs by propidium iodide staining-based flow cytometric method (reference value: 50.33%). The series is classed as functional.
A short description of series [13]: Cytotoxicity against human BJ cells after 72 hrs by MTS assay. Format: toxicity, cell-based. In short, it runs like this: as §1
A short description of series [14]: Cytotoxicity against p53 deficient human HCT116 cells after 72 hrs by MTS assay. Format: functional, cell-based. As to conditions: HCT-116, 72 h. In short, it runs like this:
as §1

Series [15] is described as follows: Therapeutic index, ratio of IC50 for human MRC5 cells to IC50 for human CCRF-CEM cells. The series is classed as cell-based. As to conditions: MRC5 cells versus CCRF-CEM cells, read-out: Ratio IC50.
The nature of series [16]: Cytotoxicity against human A549 cells after 72 hrs by MTS assay. As to conditions: A549, 72 h. The series is classed as functional, cell-based. In short, it runs like this:
as §1

Series [17] in a line: Cell cycle arrest in human CCRF-CEM cells assessed as accumulation at S phase at 23 uM after 24 hrs by propidium iodide staining-based flow cytometric method (reference value: 50.33%). The series is classed as functional.
Series [18] relates to CCRF-CEM. In words: Inhibition of RNA synthesis in human CCRF-CEM cells assessed as decrease in BrU incorporation by measuring synthesized RNA levels at 4.6 uM after 24 hrs by propidium iodide staining-based flow cytometric method (reference value: 43.37%). On the set-up: scale not given: the % may be the effect or the level left. Format: functional.
The subject of series [19] is CCRF-CEM. In words: Inhibition of RNA synthesis in human CCRF-CEM cells assessed as decrease in BrU incorporation by measuring synthesized RNA levels at 23 uM after 24 hrs by propidium iodide staining-based flow cytometric method (reference value: 43.37%). The series is classed as functional. On the set-up: scale not given: the % may be the effect or the level left.

Series [20] is described as follows: Cell cycle arrest in human CCRF-CEM cells assessed as accumulation at G2/M phase at 23 uM after 24 hrs by propidium iodide staining-based flow cytometric method (reference value: 13.28%). The series is classed as functional.
Series [21] in a line: Cytotoxicity against human U2OS cells after 72 hrs by MTS assay. Format: functional, cell-based. In short, it runs like this: as §1
Series [22] can be described thus: Cell cycle arrest in human CCRF-CEM cells assessed as accumulation at sub G1 phase at 23 uM after 24 hrs by propidium iodide staining-based flow cytometric method (reference value: 1.8%). The series is classed as functional.
A short description of series [23]: Cell cycle arrest in human CCRF-CEM cells assessed as accumulation at G0/G1 phase at 4.6 uM after 24 hrs by propidium iodide staining-based flow cytometric method (reference value: 36.41%). Format: functional.
The nature of series [24]: Therapeutic index, ratio of IC50 for human BJ cells to IC50 for human CCRF-CEM cells. The series is classed as cell-based. Conditions: BJ cells versus CCRF-CEM cells, read-out: Ratio IC50.
The nature of series [25]: Cytotoxicity against human CCRF-CEM cells after 72 hrs by MTS assay. Format: functional, cell-based. The procedure, abridged: as §1
Series [26] can be described thus: Cell cycle arrest in human CCRF-CEM cells assessed as accumulation at G0/G1 phase at 23 uM after 24 hrs by propidium iodide staining-based flow cytometric method (reference value: 36.41%). Format: functional.

For four compounds, Activity, IC50 and selectivity ratio results are on record in ChEMBL document CHEMBL3856208, “Lupane and 18α-oleanane derivatives substituted in the position 2, their cytotoxicity and influence on cancer cells” (Eur J Med Chem, 2016).

Bounds are passed on as bounds.

What is called IC50 is the concentration that gives 50% inhibition.

For `CC1(C)CC[C@]23CC[C@]4(C)[C@H](CC[C@@H]5[C@@]6(C)CC(N)[C@H](O)C(C)(C)[C@@H]6CC[C@]54C)[C@H]2[C@H]1OC3` (some centres not stated), the Activity stood at 2.79% in series [1]; 1.88% in the series on CCRF-CEM [5]; 53.53% in the series with CCRF-CEM [6]; 1.44% in the series on CCRF-CEM [7]; 11.5% in series [8]; 0.49% with CCRF-CEM [11]. Further, the Activity in series [12] was found to be 47.8%; in [17] it was 54.9%; in the series on CCRF-CEM [18] it was 42.98%; with CCRF-CEM [19], 2.23%; in [20] it was 16.2%; in series [22] it was 7.1%. The Activity in series [23] was found to be 40.7%; in series [26] it was 28.9%. Moreover, the 50% inhibitory concentration (IC50) in series [2] worked out at 3.9 µM; in series [4] it was 4.5 µM; in series [9] it was 5.9 µM; in [10] it was 4.9 µM; in series [14], 4.8 µM; in series [16], 6.2 µM. Also, the IC50 in series [21] was 6.2 µM; in [25] it was 4.6 to 5 µM. Further, the half-maximal inhibitory concentration (IC50) at 72 h in series [3] was found to be 6.3 µM; in [13], 7.1 µM. The selectivity ratio in [15] and in series [24] was 1.4 throughout.
`COC(=O)[C@]12CC[C@@H](C(C)C)[C@@H]1[C@H]1CC[C@@H]3[C@@]4(C)CC(S)C(=O)C(C)(C)[C@@H]4CC[C@@]3(C)[C@]1(C)CC2` (some centres not stated): the 50% inhibitory concentration (IC50) in series [2], in [4], in series [9], in series [10], in series [14] and in series [16] was more than 50 µM each time. Moreover, the results for the IC50 in series [21] and in series [25] were more than 50 µM and 40 to 45.3 µM, respectively. The IC50 at 72 h in series [3] and in [13] was more than 50 µM throughout. Besides, the selectivity ratio in series [15] and in series [24] was more than 1.1 in each case.
On to `CC(C)[C@@H]1CC[C@]2(C(=O)O)CC[C@]3(C)[C@H](CC[C@@H]4[C@@]5(C)CC(N=[N+]=[N-])C(=O)C(C)(C)[C@@H]5CC[C@]43C)[C@@H]12` (some centres not stated), for which the half-maximal inhibitory concentration (IC50) in [2] was 10.6 µM; in [4] it was 14.2 µM; in series [9], 16 µM; in [10] it was more than 50 µM; in series [14], more than 50 µM; in series [16], 25.7 µM. The values for the IC50 in series [21] and in series [25] were 48.9 µM and 17 to 17.5 µM, respectively. Moreover, the half-maximal inhibitory concentration (IC50) at 72 h in series [3] and in series [13] was more than 50 µM in each case. Besides, the selectivity ratio in series [15] and in series [24] was more than 2.9 each time.
Take `CC(C)[C@@H]1CC[C@]2(C(=O)O)CC[C@]3(C)[C@H](CC[C@@H]4[C@@]5(C)C=C(NC6=C[C@]7(C)[C@H]8CC[C@@H]9[C@H]%10[C@H](C(C)C)CC[C@]%10(C(=O)O)CC[C@@]9(C)[C@]8(C)CC[C@H]7C(C)(C)C6=O)C(=O)C(C)(C)[C@@H]5CC[C@]43C)[C@@H]12`: the IC50 is 20.1 µM in series [2]; more than 50 µM in [4]; 33.9 µM in series [9]; more than 50 µM in series [10]; more than 50 µM in series [14]; more than 50 µM in series [16]. Also, the IC50 in series [21] was more than 50 µM; in series [25] it was 26.6 to 27 µM. Besides, the IC50 at 72 h in series [3] and in [13] was more than 50 µM each time. Further, the selectivity ratio in series [15] and in [24] was more than 1.9 throughout.
